The values below come from ChEMBL document CHEMBL2424622, “Development of amino-pyrimidine inhibitors of c-Jun N-terminal kinase (JNK): kinase profiling guided optimization of a 1,2,3-benzotriazole lead” (Bioorg Med Chem Lett, 2013).

The target of assay [1] is Serine/threonine-protein kinase 32C (Homo sapiens) (UniProt Q86UX6). Nature of the assay: Competitive binding affinity to YANK3 (unknown origin) at 10 uM in presence of ATP relative to control.
Assay [2] addresses T1, Tyrosine-protein kinase receptor TYRO3 (Homo sapiens) (UniProt Q06418).
T1 sequence (whole entry): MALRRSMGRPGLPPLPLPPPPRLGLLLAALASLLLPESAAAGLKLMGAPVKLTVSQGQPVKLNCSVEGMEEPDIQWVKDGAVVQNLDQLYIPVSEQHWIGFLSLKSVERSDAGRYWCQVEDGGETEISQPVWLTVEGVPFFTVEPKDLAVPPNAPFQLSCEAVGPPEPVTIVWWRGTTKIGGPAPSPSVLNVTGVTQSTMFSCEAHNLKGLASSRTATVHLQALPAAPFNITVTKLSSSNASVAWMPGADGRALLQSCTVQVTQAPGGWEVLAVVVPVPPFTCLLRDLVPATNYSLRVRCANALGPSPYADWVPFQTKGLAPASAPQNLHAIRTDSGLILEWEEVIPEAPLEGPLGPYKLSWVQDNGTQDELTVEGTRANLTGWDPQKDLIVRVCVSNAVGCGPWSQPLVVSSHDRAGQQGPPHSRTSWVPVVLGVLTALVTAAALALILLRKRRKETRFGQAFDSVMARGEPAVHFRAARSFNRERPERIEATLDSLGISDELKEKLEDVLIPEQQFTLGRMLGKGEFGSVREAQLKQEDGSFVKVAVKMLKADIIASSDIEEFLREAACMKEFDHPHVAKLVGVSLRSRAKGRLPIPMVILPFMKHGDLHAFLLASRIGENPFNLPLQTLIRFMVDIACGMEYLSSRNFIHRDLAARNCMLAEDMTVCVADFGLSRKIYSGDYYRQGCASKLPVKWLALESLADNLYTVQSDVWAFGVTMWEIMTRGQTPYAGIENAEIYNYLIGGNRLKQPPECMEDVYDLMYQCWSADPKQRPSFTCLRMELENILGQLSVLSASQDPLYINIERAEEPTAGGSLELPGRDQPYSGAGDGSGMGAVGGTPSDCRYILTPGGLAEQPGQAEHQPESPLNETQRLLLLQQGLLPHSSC
The experiment in a line: Competitive binding affinity to TYRO3 (unknown origin) at 10 uM in presence of ATP relative to control.

Assay [3] addresses Serine/threonine-protein kinase Nek7 (Homo sapiens, UniProt Q8TDX7). The experiment in a line: Competitive binding affinity to NEK7 (unknown origin) at 10 uM in presence of ATP relative to control.
Assay [4] has as its target Aurora kinase B (Homo sapiens) (UniProt Q96GD4). The experiment in a line: Competitive binding affinity to AURKB (unknown origin) at 10 uM in presence of ATP relative to control. Put shortly:
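In vitro ATP-site competition binding assay across a diverse panel of 128 kinases, with each compound tested at a single concentration. Kinase binding is expressed relative to control.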

Assay [5] concerns the target T2, NUAK family SNF1-like kinase 2 (Homo sapiens) (UniProt Q9H093).
T2 sequence (whole entry): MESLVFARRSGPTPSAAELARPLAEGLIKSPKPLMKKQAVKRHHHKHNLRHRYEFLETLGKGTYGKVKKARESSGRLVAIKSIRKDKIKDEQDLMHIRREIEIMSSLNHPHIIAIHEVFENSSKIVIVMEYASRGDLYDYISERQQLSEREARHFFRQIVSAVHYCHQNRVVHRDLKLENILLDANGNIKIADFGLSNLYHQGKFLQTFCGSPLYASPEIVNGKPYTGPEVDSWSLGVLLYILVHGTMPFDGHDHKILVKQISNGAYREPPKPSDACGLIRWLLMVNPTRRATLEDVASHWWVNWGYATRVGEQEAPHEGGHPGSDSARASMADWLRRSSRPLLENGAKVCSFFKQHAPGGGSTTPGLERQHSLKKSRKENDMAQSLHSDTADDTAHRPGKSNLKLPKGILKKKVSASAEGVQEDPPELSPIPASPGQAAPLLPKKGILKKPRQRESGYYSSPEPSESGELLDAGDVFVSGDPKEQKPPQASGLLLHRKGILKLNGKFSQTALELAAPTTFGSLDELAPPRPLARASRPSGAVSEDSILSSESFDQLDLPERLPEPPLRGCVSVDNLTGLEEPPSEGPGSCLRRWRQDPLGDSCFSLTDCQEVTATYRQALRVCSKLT
The experiment in a line: Competitive binding affinity to SNARK (unknown origin) at 10 uM in presence of ATP relative to control.

Assay [6] addresses Ribosomal protein S6 kinase alpha-1 (Homo sapiens, UniProt Q15418). Nature of the assay: Competitive binding affinity to RPS6KA1 kinase domain 1 (unknown origin) at 10 uM in presence of ATP relative to control.
The target of assay [7] is T3, cGMP-dependent protein kinase 1 (Homo sapiens) (UniProt Q13976).
T3 sequence (whole entry): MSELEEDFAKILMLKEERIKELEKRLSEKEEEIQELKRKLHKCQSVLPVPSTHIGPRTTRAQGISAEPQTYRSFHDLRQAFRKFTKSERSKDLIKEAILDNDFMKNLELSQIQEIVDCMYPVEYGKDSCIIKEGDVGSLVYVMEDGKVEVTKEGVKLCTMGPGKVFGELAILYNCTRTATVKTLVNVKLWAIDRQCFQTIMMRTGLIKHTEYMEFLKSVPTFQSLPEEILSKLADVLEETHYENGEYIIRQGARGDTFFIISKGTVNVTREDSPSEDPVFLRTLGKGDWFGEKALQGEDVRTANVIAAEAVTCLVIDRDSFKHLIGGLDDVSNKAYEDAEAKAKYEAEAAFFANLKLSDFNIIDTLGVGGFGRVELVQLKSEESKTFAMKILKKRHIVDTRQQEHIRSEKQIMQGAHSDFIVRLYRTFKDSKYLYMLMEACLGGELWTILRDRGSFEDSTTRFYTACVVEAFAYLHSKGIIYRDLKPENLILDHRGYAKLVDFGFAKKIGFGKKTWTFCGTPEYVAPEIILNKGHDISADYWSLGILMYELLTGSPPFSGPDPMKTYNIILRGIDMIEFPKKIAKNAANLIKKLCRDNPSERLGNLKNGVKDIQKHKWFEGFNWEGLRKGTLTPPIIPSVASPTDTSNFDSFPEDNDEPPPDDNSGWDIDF
Nature of the assay: Competitive binding affinity to PRKG1 (unknown origin) at 10 uM in presence of ATP relative to control.

Assay [8] deals with Serine/threonine-protein kinase PLK3 (Homo sapiens) (UniProt Q9H4B4). Nature of the assay: Competitive binding affinity to PLK3 (unknown origin) at 10 uM in presence of ATP relative to control.
Assay [9] has as its target Mitogen-activated protein kinase kinase kinase 12 (DLK) (Homo sapiens) (UniProt Q12852). The experiment in a line: Competitive binding affinity to DLK (unknown origin) at 10 uM in presence of ATP relative to control.

Sequence of Serine/threonine-protein kinase 32C (Homo sapiens) (Q86UX6 whole entry): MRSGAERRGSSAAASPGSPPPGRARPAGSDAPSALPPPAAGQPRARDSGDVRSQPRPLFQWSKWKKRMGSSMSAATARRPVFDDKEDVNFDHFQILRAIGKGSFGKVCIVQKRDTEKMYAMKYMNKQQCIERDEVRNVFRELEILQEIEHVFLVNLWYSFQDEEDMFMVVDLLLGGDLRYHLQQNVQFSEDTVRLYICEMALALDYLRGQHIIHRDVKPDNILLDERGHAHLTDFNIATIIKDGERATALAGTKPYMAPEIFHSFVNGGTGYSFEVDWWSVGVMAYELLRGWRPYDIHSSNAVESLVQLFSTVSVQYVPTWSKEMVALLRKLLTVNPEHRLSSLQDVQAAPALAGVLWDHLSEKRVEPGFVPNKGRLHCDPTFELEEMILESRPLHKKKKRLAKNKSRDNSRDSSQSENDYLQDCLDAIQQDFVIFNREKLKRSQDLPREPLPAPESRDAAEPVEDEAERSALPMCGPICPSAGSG
Sequence of Serine/threonine-protein kinase Nek7 (Q8TDX7 whole entry, looked up): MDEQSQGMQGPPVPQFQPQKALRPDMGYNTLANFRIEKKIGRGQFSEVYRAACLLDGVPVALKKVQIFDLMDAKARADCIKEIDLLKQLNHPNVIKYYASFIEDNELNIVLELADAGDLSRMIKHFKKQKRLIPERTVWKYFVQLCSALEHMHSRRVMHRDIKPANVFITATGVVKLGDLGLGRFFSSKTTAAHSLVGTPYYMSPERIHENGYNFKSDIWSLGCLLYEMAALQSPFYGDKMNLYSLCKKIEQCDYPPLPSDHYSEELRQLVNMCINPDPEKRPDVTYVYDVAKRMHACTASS
Sequence of Serine/threonine-protein kinase PLK3 (Homo sapiens) (Q9H4B4 whole entry, looked up): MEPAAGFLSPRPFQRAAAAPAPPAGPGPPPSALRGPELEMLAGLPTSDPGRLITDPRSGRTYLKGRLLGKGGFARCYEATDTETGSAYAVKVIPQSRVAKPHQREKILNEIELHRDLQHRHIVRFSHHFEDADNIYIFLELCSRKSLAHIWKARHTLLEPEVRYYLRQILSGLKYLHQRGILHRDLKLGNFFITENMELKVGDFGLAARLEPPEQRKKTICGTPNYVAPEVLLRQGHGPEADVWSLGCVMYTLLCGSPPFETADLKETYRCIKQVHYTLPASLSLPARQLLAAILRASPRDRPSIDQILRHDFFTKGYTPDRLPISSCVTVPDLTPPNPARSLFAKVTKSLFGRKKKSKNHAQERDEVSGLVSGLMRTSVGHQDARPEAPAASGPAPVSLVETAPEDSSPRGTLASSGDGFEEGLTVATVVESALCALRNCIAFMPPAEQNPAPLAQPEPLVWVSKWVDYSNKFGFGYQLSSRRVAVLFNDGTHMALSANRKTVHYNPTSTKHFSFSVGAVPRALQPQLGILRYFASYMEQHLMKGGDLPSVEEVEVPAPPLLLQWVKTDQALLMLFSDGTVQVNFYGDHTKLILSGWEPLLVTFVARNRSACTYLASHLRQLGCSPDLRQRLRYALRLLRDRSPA
Sequence of Aurora kinase B (Homo sapiens) (Q96GD4 whole entry): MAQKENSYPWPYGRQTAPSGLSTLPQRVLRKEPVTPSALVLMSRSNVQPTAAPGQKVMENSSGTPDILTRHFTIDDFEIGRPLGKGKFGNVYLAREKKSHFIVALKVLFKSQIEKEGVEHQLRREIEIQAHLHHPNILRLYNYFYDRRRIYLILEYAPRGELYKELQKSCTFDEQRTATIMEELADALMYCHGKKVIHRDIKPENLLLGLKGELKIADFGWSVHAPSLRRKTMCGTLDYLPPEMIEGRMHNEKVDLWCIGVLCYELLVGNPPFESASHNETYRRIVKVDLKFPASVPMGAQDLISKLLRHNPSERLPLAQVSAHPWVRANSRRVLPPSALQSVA
Sequence of Ribosomal protein S6 kinase alpha-1 (Q15418 whole entry, the tested form may be a part): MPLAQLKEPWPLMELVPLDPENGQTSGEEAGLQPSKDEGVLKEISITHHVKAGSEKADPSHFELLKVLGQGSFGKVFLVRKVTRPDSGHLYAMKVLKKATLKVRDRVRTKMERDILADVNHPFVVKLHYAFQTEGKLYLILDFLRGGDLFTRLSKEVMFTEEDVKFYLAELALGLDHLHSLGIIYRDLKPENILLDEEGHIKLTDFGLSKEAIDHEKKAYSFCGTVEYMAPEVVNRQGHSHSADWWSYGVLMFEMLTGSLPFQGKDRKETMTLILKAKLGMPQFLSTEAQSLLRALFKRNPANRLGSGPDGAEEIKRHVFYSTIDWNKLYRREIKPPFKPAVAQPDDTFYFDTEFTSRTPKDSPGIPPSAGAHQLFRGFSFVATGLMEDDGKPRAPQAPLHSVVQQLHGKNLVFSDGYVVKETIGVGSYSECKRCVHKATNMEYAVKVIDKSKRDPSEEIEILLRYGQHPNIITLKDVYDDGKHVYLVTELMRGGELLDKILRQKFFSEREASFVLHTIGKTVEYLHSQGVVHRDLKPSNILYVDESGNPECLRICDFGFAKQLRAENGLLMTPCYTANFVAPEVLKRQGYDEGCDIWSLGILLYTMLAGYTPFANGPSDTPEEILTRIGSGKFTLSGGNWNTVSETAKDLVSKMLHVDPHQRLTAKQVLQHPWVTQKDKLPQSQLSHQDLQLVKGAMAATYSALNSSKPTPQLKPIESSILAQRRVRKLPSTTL
Sequence of Mitogen-activated protein kinase kinase kinase 12 (DLK) (Homo sapiens) (Q12852 whole entry, looked up): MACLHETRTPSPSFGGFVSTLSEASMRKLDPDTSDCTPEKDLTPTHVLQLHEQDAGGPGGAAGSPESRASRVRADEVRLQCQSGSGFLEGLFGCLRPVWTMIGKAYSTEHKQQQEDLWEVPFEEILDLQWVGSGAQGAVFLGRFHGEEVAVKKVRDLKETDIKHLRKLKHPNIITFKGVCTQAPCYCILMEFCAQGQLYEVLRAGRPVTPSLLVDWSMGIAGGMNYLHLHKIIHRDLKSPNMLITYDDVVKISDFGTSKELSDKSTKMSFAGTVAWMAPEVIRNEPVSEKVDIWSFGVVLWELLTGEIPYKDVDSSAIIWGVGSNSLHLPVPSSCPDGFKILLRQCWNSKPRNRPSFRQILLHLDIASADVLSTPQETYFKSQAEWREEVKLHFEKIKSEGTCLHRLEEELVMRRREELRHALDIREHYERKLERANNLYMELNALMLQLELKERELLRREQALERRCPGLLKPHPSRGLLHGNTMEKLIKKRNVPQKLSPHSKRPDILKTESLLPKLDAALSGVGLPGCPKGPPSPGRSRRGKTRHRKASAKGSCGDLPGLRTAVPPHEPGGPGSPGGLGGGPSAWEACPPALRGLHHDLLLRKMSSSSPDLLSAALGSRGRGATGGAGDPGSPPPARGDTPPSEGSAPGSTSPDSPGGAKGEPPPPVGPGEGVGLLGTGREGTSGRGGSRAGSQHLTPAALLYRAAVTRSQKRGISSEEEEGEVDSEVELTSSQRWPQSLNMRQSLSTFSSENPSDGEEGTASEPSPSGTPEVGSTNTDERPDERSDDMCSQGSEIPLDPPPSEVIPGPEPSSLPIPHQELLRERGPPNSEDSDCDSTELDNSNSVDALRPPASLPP

Turning to `O[C@H]1CC[C@H](Nc2nccc(-n3ccc4ccccc43)n2)CC1`, the inhibition (as a rule, the relative decrease from the control value, in per cent) in assay [1] is below 50%; in assay [2] it was below 50%; in [3], below 50%; in [4], below 50%; in assay [5], below 50%; in [6], 66%. Besides, the inhibition in [7], in assay [8] and in [9] was below 50% in each case.
Regarding `O[C@H]1CC[C@H](Nc2nccc(-n3nnc4ccccc43)n2)CC1`, the inhibition in [1] was below 50%; in assay [2] it was below 50%; in assay [3], 93%; in assay [4], 68%; in assay [5], 94%; in [6] it was 100%. Further, the inhibition is below 50% in [7], 68% in assay [8] and below 50% in assay [9].
Turning to `CS(=O)(=O)CCCOc1cccc2c1ccn2-c1ccnc(N[C@H]2CC[C@H](C(=O)N3CCC(O)CC3)CC2)n1`, the inhibition in [3], in assay [5] and in assay [6] was above 85% each time.
As to `O[C@H]1CC[C@H](Nc2nccc(-n3ncc4ccccc43)n2)CC1`, the inhibition in [1] is below 50%; in assay [2], below 50%; in assay [3], below 50%; in assay [4], below 50%; in assay [5], 78%; in [6] it was 91%. Moreover, the inhibition in [7], in assay [8] and in [9] was below 50% in each case.
Take `O[C@H]1CC[C@H](Nc2nccc(-c3n[nH]c4ccccc34)n2)CC1`: the inhibition is below 50% in assay [1]; below 50% in assay [2]; 91% in assay [4]; below 50% in assay [7]; below 50% in assay [8].
